# EP2 modulator: modulates human prostaglandin E2 receptor EP2 signaling; P43116; EP2-expressing cells, cAMP HTRF FRET, PGE2 co-stimulation; induction, % at 25 µM; 260,000 compounds, 0.83% hits; AID 940;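 active = compounds whose cAMP rise, as percent of the full-agonist control response, exceeds 60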;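 note: rat C6 glioma line stably carrying human EP2 under a CMV promoter; the protocol text gives 20 µM as final concentration; 100% = response of wells given 1 µM PGE2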
# FXIa inh 1536: inhibitors of human coagulation factor XIa | P03951 | purified FXIa, Boc-Glu-Ala-Arg-AMC fluorogenic substrate | inhibition, % at 5 µM | 220,000 compounds, 0.14% hits | AID 798;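 active = inhibition of at least 40%; inactive = inhibition below 40%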;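 note: fluorescence of freed AMC excited at 355 nm; 0% = enzyme without compound and 100% = no enzyme blank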
# KLK5 inh: inhibitors of human kallikrein 5. recombinant hK5, fluorogenic AMC substrate cleavage. inhibition, % at 5 µM. 210,000 compounds, 0.59% hits;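 active = inhibition of 40% or more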;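 note: 0% = enzyme controls without compound and 100% = no-enzyme blanks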
# Target sequence (Q9Y337 67-293 limits assumed): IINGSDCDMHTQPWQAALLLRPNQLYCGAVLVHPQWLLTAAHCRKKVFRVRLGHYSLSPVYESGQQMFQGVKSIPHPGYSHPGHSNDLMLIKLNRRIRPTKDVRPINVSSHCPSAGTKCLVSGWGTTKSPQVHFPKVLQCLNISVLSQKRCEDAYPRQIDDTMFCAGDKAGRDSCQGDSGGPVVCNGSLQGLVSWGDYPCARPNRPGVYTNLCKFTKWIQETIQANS
# thrombin 1536: blocks human thrombin protease activity. AID 1046. 220,000 compounds, 0.26% hits. alpha-thrombin, Boc-VPR-AMC fluorogenic substrate cleavage. P00734. inhibition, % at 5 µM;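 active = inhibition at or above 40%; inactive = inhibition below 40%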;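 note: 0% = enzyme with no compound and 100% = wells without enzyme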
#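 Test system: human alpha-thrombin; medium: pH 7.5 Tris-saline with Tween 20; times: reaction at room temperature; signal: AMC fluorescence at 355 nm excitation and 460 nm emission; also added: Boc-VPR-AMC substrate, 15 µM final; dosing: one concentration per compound, 5 µM, with 0.2% DMSO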
# FXIIa inh: inhibitors of human coagulation factor XIIa; P00748; purified FXIIa, Boc-QGR-AMC fluorogenic substrate, 2 h; inhibition, % at 5 µM; 220,000 compounds, 0.3% hits; in the data active = inhibition above about 40%;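 note: 0% = enzyme with no compound and 100% = blank without enzyme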
# PGE2 EP2 inh: blocks the human prostaglandin E2 receptor EP2. inhibition, % at 25 µM. C6 glioma cells expressing human EP2, cAMP TR-FRET; cells stimulated with saturating PGE2. 260,000 compounds, 0.52% hits. P43116;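 active = percent inhibition above 40 after rounding to a whole number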;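 note: rat C6 glioma host cells with rolipram phosphodiesterase inhibitor present; the protocol text gives 20 µM as final concentration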
# EP2 confirm: human EP2 receptor cAMP induction, negative in counter-screens. shares compounds with EP2 modulator. C6 glioma EP2 cells, cAMP HTRF induction; plus low (about EC15) PGE2 agonist. calls only at 20 µM (by protocol). 1,300 compounds, 47% hits. AID 1080;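 active = cAMP induction above 50% in the main assay while under 30% in all four parallel counter assays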;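 note: rat C6 glioma cells stably expressing human EP2 receptor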
# Active calls of the source: *; i = inactive; nt = no result given; + = active, no number. Shown are actives, neighbours in structure and some others; about 2.1% of the full set was active somewhere.
SMILES,EP2 modulator,FXIa inh 1536,KLK5 inh,thrombin 1536,FXIIa inh,PGE2 EP2 inh,EP2 confirm
CCOC(=O)c1cc(C)sc1NC(=O)c1ccc(Cl)s1,65.0*,-2.9,0.5,-5.6,7.6,6.7,+
O=C(Cc1nnc(NC(=O)c2ccccc2)s1)N/N=C/c1ccco1,-14.6,3.1,5.6,-12.0,5.8,6.7,nt
O=C(O)CSc1ccc2ccccc2n1,66.7*,2.7,3.2,1.4,4.0,13.9,i
CCOP(=O)(OCC)c1nc(-c2ccc(Cl)cc2)oc1NCc1ccccc1,78.0*,-2.0,-0.4,-10.0,3.3,3.9,i
COC(=O)c1c(NC(=O)CSc2nnc(-c3ccco3)n2Cc2ccccc2)sc(C)c1C,51.9,-7.2,-3.3,-6.6,8.0,3.9,i
COc1ccc(C)cc1-n1c(=O)c2ccccc2c2ccccc2c1=O,74.4*,-4.0,-6.8,-2.6,6.0,5.2,i
CCc1cc2ccc(C)cc2nc1SCC(=O)Nc1ccccc1F,34.8,nt,nt,nt,nt,9.8,nt
Cc1ccc(NCc2ccccc2OCc2ccccc2F)cc1,76.4*,0.3,-6.9,-2.9,8.8,9.4,i
COc1cccc(N2CCN(CC(O)c3cn(C)c4ccccc34)CC2)c1 (stereo not given),-47.6,nt,nt,nt,nt,8.3,nt
O=C(CN1CCCCCCC1)Nc1ccc(Cl)cc1Cl,65.8*,-3.1,-3.1,-3.1,5.0,5.5,i
CSc1nnc2c3ccccc3c3ccccc3c2n1,76.4*,8.2,-8.0,2.3,10.8,nt,+
COc1cc(NC(=O)CSc2nnc(-c3cccnc3)n2C)cc(OC)c1,-0.2,nt,nt,nt,nt,9.3,nt
COc1cc(-c2cc(-c3ccc(F)cc3)[nH]c(=O)c2C#N)cc(OC)c1OC,28.3,nt,nt,nt,nt,22.2,nt
O=C(NC1CC2CCCC(C1)N2C(=O)N1CCCCC1)c1ccccc1 (stereo not given),-82.8,nt,nt,nt,nt,9.5,nt
c1ccc(CCc2cccnc2)nc1,74.4*,nt,nt,nt,nt,12.5,i
COc1ccc(OC)c(C(=O)c2coc3ccc(OCC(=O)O)cc23)c1,65.4*,0.8,0.1,-0.5,10.7,14.1,i
Clc1ccc(Cn2c(/C=C/c3ccco3)nc3ccccc32)cc1,68.8*,8.9,-5.2,-2.6,12.0,9.4,+
CC(C)(C)OC(=O)N1CC=C2C(C#N)=C(N)C(C#N)(C#N)C(c3ccc(F)c(F)c3)C2C1 (stereo not given),-19.0,nt,nt,nt,nt,9.9,nt
CCC(c1nnnn1C1CCCCC1)N(CCCO)Cc1cc2cc(C)cc(C)c2[nH]c1=O (stereo not given),5.5,nt,nt,nt,nt,8.5,nt
Cc1ccc(CSc2ncnc3c2cnn3Cc2ccccc2)cc1C,66.5*,3.3,6.2,-0.2,7.7,5.4,i
Cc1ccc2c(c1)N(S(=O)(=O)c1ccc(F)cc1)C(C(C)(C)C)CO2 (stereo not given),77.2*,11.5,7.0,4.4,21.9,9.5,+
CC(C)N(CCNC(=O)c1oc(=O)c2ccccc2c1-c1ccccc1)Cc1ccco1,68.7*,-6.1,-4.3,12.4,6.1,10.3,i
O=C(O)CCN1CCCC1=O,4.5,nt,nt,nt,nt,7.4,nt
c1ccc(CN2CCN(Cc3cccnc3)CC2)nc1,-15.5,nt,nt,nt,nt,9.2,nt
O=P(O)(CCP(=O)(O)c1ccccc1)c1ccccc1,15.2,nt,nt,nt,nt,33.0,nt
Cc1ccc(/C=C/c2nc3ccccc3c(=O)n2CCc2ccccc2)cc1,80.7*,4.6,-0.7,-6.4,-2.7,0.6,+
CC(C)CCn1c(-c2nonc2N)nc2ccccc21,69.7*,1.4,-6.5,1.0,7.8,10.9,i
C=C(C)Cn1c(NCc2ccc(OC)cc2)nc2c1c(=O)[nH]c(=O)n2C,-3.7,nt,nt,nt,nt,12.7,nt
COc1ccc(C(=O)c2ccccc2)cc1,2.3,-9.8,-10.2,-1.2,4.0,2.4,nt

# Compound activity: PubChem BioAssay, several laboratories
